The text below walks through data of ChEMBL document CHEMBL2150909, “Imidazo[1,2-a]pyridines: orally active positive allosteric modulators of the metabotropic glutamate 2 receptor” (J Med Chem, 2012).

Data set [1] deals with T1, Metabotropic glutamate receptor 2 (Homo sapiens, UniProt Q14416). The data set can be described thus: Agonist activity at human mGlu 2 expressed in CHO cells assessed as [35S]GTPgammaS binding by liquid scintillation analysis. The class given is functional, cell-based. The method in brief:
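Membranes from butyrate-stimulated (5 mM, 24 h) CHO cells expressing human mGlu2. Preincubated 30 min at 30 °C in HEPES pH 7.4 with NaCl, MgCl2, 50 μM GDP and saponin; modulator 0.3 nM–50 μM, no added glutamate. [35S]GTPγS 0.1 nM final, 30 min at 30 °C, filtered, scintillation counted. Nonspecific binding defined with cold GTP; 11 concentrations in duplicate, ≥3 curves.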
Target sequence in this assay (Q14416 whole entry): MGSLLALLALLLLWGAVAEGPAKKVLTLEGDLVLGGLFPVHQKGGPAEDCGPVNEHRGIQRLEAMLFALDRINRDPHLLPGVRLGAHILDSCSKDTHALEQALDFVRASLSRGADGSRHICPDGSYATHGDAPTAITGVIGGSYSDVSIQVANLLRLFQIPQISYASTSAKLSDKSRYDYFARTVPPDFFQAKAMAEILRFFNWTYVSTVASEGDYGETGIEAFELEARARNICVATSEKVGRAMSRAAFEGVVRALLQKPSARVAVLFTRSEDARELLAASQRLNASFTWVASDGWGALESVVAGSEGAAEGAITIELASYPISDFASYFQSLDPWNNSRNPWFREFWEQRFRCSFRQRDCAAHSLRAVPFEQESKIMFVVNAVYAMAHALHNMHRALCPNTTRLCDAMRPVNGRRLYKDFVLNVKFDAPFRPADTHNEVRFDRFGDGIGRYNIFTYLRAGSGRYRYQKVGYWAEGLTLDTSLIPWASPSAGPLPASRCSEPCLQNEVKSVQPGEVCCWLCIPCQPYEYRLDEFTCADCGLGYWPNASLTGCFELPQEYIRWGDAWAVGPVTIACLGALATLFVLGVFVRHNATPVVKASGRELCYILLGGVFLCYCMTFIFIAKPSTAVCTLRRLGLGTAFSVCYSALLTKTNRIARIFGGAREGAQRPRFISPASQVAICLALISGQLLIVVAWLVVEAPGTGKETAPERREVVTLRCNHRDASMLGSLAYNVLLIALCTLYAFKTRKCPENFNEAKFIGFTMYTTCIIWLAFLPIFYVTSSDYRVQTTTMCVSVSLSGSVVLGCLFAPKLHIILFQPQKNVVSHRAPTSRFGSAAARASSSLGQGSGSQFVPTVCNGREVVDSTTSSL

Data set [2] deals with T1, Metabotropic glutamate receptor 2. The data set can be described thus: Agonist activity at human mGlu 2 expressed in CHO cells by PAM assay relative to glutamate. The class given is functional, cell-based. The method in brief: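 The assay measured [35S]GTPγS binding to membranes from CHO cells expressing human mGluR2. Cells were butyrate-stimulated (5 mM, 24 h) before membranes were prepared. Membranes were preincubated for 30 min at 30 °C in HEPES pH 7.4 buffer (NaCl, MgCl2, 50 μM GDP) with compound (0.3 nM–50 μM, 11 concentrations) plus EC25 glutamate. [35S]GTPγS (0.1 nM final) was then added for 30 min at 30 °C. Bound label was collected by filtration and counted. Runs were done at least in triplicate with duplicate points, and a four-parameter logistic fit gave the values.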
Target sequence in this assay (Q14416 19-872 limits assumed): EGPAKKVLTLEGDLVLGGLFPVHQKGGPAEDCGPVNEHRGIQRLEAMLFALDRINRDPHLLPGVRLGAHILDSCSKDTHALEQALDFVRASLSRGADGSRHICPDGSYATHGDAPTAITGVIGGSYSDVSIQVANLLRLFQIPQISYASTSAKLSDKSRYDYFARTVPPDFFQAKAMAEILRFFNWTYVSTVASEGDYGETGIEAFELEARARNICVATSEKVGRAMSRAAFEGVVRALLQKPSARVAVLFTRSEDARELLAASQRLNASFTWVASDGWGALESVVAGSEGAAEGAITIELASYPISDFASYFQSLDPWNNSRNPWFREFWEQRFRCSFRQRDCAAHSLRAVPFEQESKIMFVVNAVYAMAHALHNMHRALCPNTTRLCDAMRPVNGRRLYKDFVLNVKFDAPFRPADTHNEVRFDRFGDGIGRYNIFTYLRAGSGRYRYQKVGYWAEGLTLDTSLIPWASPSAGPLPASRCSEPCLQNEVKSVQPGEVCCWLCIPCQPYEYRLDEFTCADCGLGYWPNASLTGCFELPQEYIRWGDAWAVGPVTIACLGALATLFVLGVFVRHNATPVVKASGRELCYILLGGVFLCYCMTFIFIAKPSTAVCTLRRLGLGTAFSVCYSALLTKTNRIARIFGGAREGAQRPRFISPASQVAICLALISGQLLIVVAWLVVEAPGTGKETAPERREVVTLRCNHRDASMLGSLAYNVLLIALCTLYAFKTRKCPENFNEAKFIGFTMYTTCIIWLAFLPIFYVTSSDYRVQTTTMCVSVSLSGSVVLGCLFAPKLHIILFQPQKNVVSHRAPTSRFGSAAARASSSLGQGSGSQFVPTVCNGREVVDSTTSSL

Data set [3] is described as follows: Metabolic stability of human liver microsomes assessed as compound metabolized at 5 uM after 15 mins. Format: ADME, Microsome. The settings on record: read-out: Drug metabolism. The method in brief: (§1)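 Test compound at 5 μM incubated 15 min with rat or human liver microsomes; read-out is percent of compound metabolized.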
Data set [4] in a line: Metabolic stability of Sprague-Dawley rat liver microsomes assessed as compound metabolized at 5 uM after 15 mins. The following applies: read-out: Drug metabolism. The class given is ADME, Microsome. The gist of the method:
as §1

Data set [5] can be described thus: Cmax in Sprague-Dawley rat at 10 mg/kg, po and 1.25 mg/kg, iv. The class given is ADME, organism-based. The following applies: in vivo. The gist of the method:
(§2)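 Male Sprague-Dawley rats given 10 mg/kg orally and/or 1.25 mg/kg intravenously; compound formulated in 20% HP-β-CD at pH 4. Cmax, tmax, AUC0−inf, t1/2, clearance and oral bioavailability F derived from plasma levels; geometric mean of at least two runs ± SEM.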

Data set [6] is described as follows: Tmax in Sprague-Dawley rat at 10 mg/kg, po and 1.25 mg/kg, iv. Format: ADME, organism-based. The following applies: in vivo. The method in brief:
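Rat pharmacokinetics in Sprague−Dawley rats: oral 10 mg/kg and intravenous 1.25 mg/kg, formulated in 20% HP-β-CD at pH 4. Plasma profiles used for Cmax, tmax, AUC0−inf and t1/2. Reported as geometric means of at least two runs ± SEM.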

Data set [7] can be described thus: AUC (0 to infinity) in Sprague-Dawley rat at 10 mg/kg, po and 1.25 mg/kg, iv. Format: ADME, organism-based. The following applies: plasma. The method in brief: as §2
A short description of data set [8]: Half life in Sprague-Dawley rat at 10 mg/kg, po and 1.25 mg/kg, iv. Format: ADME, organism-based. The following applies: in vivo. The gist of the method:
as §2

A short description of data set [9]: Clearance in Sprague-Dawley rat at 10 mg/kg, po and 1.25 mg/kg, iv. Format: ADME, organism-based. The settings on record: in vivo. The method in brief:
as §2

Data set [10] is described as follows: Drug uptake in SPF Swiss mouse brain at 10 mg/kg, sc after 1 hr. The settings on record: read-out: Drug uptake. More on the design: dose 10 mg/kg, route subcutaneous. Format: ADME, organism-based. The method in brief: (§3)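 Male Swiss SPF mice dosed subcutaneously at 10 mg/kg in 20% HP-β-CD, pH 4. Brain levels measured in ng/g and plasma levels in ng/mL at the stated time, with brain/plasma ratio; geometric mean of at least two runs ± SEM.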

The nature of data set [11]: Drug uptake in SPF Swiss mouse brain at 10 mg/kg, sc after 2 hrs. The class given is ADME, organism-based. More on the design: dose 10 mg/kg, route subcutaneous. The following applies: read-out: Drug uptake. The gist of the method:
as §3

Data set [12] can be described thus: Drug uptake in SPF Swiss mouse brain at 10 mg/kg, sc after 4 hrs. The class given is ADME, organism-based. More on the design: dose 10 mg/kg, route subcutaneous. The following applies: read-out: Drug uptake. The gist of the method: as §3
Data set [13] can be described thus: Plasma concentration in SPF Swiss mouse at 10 mg/kg, sc after 1 hr. Format: ADME, organism-based. More on the design: dose 10 mg/kg, route subcutaneous. The gist of the method: as §3
A short description of data set [14]: Plasma concentration in SPF Swiss mouse at 10 mg/kg, sc after 2 hrs. The class given is ADME, organism-based. Also noted: dose 10 mg/kg, route subcutaneous. The method in brief:
as §3

Data set [15] in a line: Plasma concentration in SPF Swiss mouse at 10 mg/kg, sc after 4 hrs. The class given is ADME, organism-based. Also noted: dose 10 mg/kg, route subcutaneous. The method in brief:
as §3

Data set [16] in a line: Ratio of drug level in brain to plasma of SPF Swiss mouse at 10 mg/kg, sc after 1 hr. Format: ADME, organism-based. More on the design: dose 10 mg/kg, route subcutaneous. The following applies: read-out: BPR. The gist of the method: (§4)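 Male Swiss SPF mice, single subcutaneous dose of 10 mg/kg in 20% HP-β-CD at pH 4. Brain levels (ng/g) and plasma levels (ng/mL) measured at the stated time after dosing; brain-to-plasma ratio taken from these. Geometric mean of at least two runs ± SEM.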

The nature of data set [17]: Ratio of drug level in brain to plasma of SPF Swiss mouse at 10 mg/kg, sc after 2 hrs. The class given is ADME, organism-based. More on the design: dose 10 mg/kg, route subcutaneous. The following applies: read-out: BPR. The method in brief:
as §4

A short description of data set [18]: Ratio of drug level in brain to plasma of SPF Swiss mouse at 10 mg/kg, sc after 4 hrs. Format: ADME, organism-based. More on the design: dose 10 mg/kg, route subcutaneous. The settings on record: read-out: BPR. The gist of the method: as §4
Data set [19] is described as follows: Oral bioavailability in Sprague-Dawley rat at 10 mg/kg. The class given is ADME, organism-based. The settings on record: in vivo. The method in brief:
as §2

Data set [20] is described as follows: Cmax in Sprague-Dawley rat at 10 mg/kg, po and 2.5 mg/kg, iv. The class given is ADME, organism-based. The settings on record: in vivo. The gist of the method: (§5)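 Rat PK: compounds formulated in 20% HP-β-CD at pH 4 and given orally and intravenously. Values are geometric means of at least two runs ± SEM.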
A short description of data set [21]: Tmax in Sprague-Dawley rat at 10 mg/kg, po and 2.5 mg/kg, iv. The following applies: in vivo. The class given is ADME, organism-based. The gist of the method: as §5
Data set [22] can be described thus: AUC (0 to infinity) in Sprague-Dawley rat at 10 mg/kg, po and 2.5 mg/kg, iv. The class given is ADME, organism-based. The following applies: plasma. The method in brief:
as §5

A short description of data set [23]: Half life in Sprague-Dawley rat at 10 mg/kg, po and 2.5 mg/kg, iv. The class given is ADME, organism-based. The following applies: in vivo. The gist of the method: as §5
Data set [24] can be described thus: Clearance in Sprague-Dawley rat at 10 mg/kg, po and 2.5 mg/kg, iv. Format: ADME, organism-based. The following applies: in vivo.

Structures are written as SMILES. pEC50: −log10 of the molar value.

With `Cn1ccc2cc(-c3ccn4c(CC(F)(F)F)cnc4c3C#N)cc(Cl)c21`, the negative logarithm of the EC50 (pEC50) in data set [1] was 6.92. Moreover, the maximum response (Emax) in [2] came out at 184%. Moreover, the figures for the metabolised at 0.25 h, 5 µM in [3] and in data set [4] were 51% and 62%, respectively.
Taken in the same sequence, the figures for `N#Cc1c(-c2ccc(OC3CCOCC3)c(Cl)c2)ccn2c(CC(F)(F)F)cnc12` were 6.21, 173%, 29% and 50%.
Take `N#Cc1c(-c2ccc(Oc3ccccc3)cc2)ccn2c(CC(F)(F)F)cnc12`: the metabolised at 0.25 h, 5 µM in data set [3] and in data set [4] was 23% each time. The same compound returned a peak concentration (Cmax) in data set [5] of 274 ng/mL. Moreover, the Tmax in [6] came to 30 min. Also, the AUC(0-inf) in data set [7] is 714 ng·h/mL. The same compound showed a half-life in [8] of 126 min. For the same compound, the clearance in data set [9] is 56.7 mL/min/kg. Moreover, the concentration at 1 h was 1840 ng/g in data set [10] and 1040 ng/mL in [13]. For the same compound, the figures for the concentration at 2 h in data set [11] and in data set [14] were 1530 ng/g and 893 ng/mL, respectively. In addition, the results for the concentration at 4 h in [12] and in data set [15] were 221 ng/g and 114 ng/mL, respectively. For the same compound, the Kp at 1 h in data set [16] came out at 1.8. For the same compound, the Kp at 2 h in [17] is 1.7. In addition, in data set [18], the Kp at 4 h is 1.9. In data set [19], this compound gave a bioavailability of 27%.
`FC(F)(F)Cc1cnc2c(Cl)c(-c3cc(Cl)c4c(ccn4CC4CC4)c3)ccn12`: the maximal effect (Emax) in data set [2] came to 193%. Besides, the metabolised at 0.25 h, 5 µM was found to be 1% in data set [3] and 70% in data set [4].
The like results for `N#Cc1c(-c2cc(Cl)c3c(ccn3CC3CC3)c2)ccn2c(CC(F)(F)F)cnc12` were, in that order, 200%, 19% and 74%.
As for `N#Cc1c(-c2ccc3c(ccn3CC3CC3)c2)ccn2c(CC(F)(F)F)cnc12`, in data set [1], the negative-log EC50 (pEC50) is 6.72. In addition, in data set [2], the Emax turned out to be 230%. The values for the metabolised at 0.25 h, 5 µM in data set [3] and in [4] were 24% and 40%, respectively.
With `N#Cc1c(-c2ccc3c(ccn3C3CCOCC3)c2)ccn2c(CC(F)(F)F)cnc12`, in data set [1], the pEC50 is 6.30. The compound further came in with an Emax in [2] of 442%. The metabolised at 0.25 h, 5 µM was 23% in data set [3] and 28% in data set [4]. The peak level in data set [20] (Cmax) was 216 ng/mL. Further, the Tmax in [21] amounted to 30 min. In [22], this compound yielded an AUC(0-inf) of 281 ng·h/mL. The compound further gave a half-life in data set [23] of 55.2 min. Besides, in data set [24], the clearance was 83.3 mL/min/kg. Also, the concentration at 1 h turned out to be 704 ng/g in data set [10] and 932 ng/mL in [13]. In addition, the figures for the concentration at 2 h in data set [11] and in [14] were 50 ng/g and 95 ng/mL, respectively. Further, the Kp at 1 h in data set [16] turned out to be 0.8. Also, in data set [17], the Kp at 2 h was 0.5. In [19], this compound came in with a bioavailability of 15%.
